Assay outcomes from PubChem BioAssay.
Rows were chosen to be rich in hits. Some 3% of all compounds tested hit in one or more screens of this group.
Hsp70 activator – transcriptional activators of Hsp70; HeLa Hsp70 promoter luciferase reporter, luminescence; scaled: vehicle 0, proteasome-inhibitor control 100%; activation, % at 10 µM; 0.04% of 200,000 active;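 active means activation above the mean across all tested compounds plus 3 SD, cutoff set per campaign, cut at about 5.5% in these data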;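 further: 100% = MG132 at 30 µM as the positive control and 0% = DMSO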
NPY1 pot ag – potentiates or activates human NPY-Y1 receptor | P25929 | NPY-Y1 expressing cells, potentiator/agonist activation | activation, % at 3.6 µM | 0.37% of 220,000 active | AID 1304; in the data active means activation above about 33%, passing the limit was not always enough;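 further: cells stimulated with NPY at EC10 then isoproterenol at EC100; 0% = low agonist plus stimulus and 100% = saturating agonist plus stimulus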
Wee1 stabilizer – human Wee1 degradation inhibition, primary screen | 1.2% of 220,000 active | reporter increase, % at 5 µM | AID 1321 | P30291 | HeLa Luc-Wee1K328M stability, luciferase luminescence; 100% = proteasome inhibitor MG132 effect;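 active means activation above the mean of all tested compounds plus 3 SD, set per screening run, cut at about 8.8% in these data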;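 further: cells exposed to compound for 20 h before luminescence read; 0% = DMSO alone and 100% = MG132 at 30 µM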
NPY Y1 blocker – blocks the human neuropeptide Y Y1 receptor. P25929. HEK293-CNG Y1 cells, membrane potential fluorescence; NPY at EC95, then isoproterenol. inhibition, % at 3.6 µM. 1% of 200,000 active. AID 1040;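 active means inhibition above the campaign mean inhibition of all tested compounds plus 3 SD, cut at about 20% in these data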;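 further: 0% = DMSO wells given NPY plus isoproterenol and 100% = isoproterenol alone without NPY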
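Test system – HEK293 Y1/CNG channel cell line · Also added – NPY agonist 25 nM, then isoproterenol 1 µM plus Ro 20-1724 25 µM · Compound dosing – one concentration, 3.6 µM, in 0.4% DMSO · Schedule – compound incubation 1 h at room temperature, readout 45 min post-stimulation · Technique – fluorescence, membrane potential probe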
NPY-Y2 antag – antagonists of human neuropeptide Y receptor Y2 | inhibition, % at 2.7 µM | P49146 | 0.99% of 140,000 active | AID 793 | NPY-Y2 expressing cells, antagonist mode; in the data active means inhibition above about 17%;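 further: 0% = vehicle with agonist challenge and 100% = reference antagonist with challenge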
Target sequence (P49146 whole entry, looked up): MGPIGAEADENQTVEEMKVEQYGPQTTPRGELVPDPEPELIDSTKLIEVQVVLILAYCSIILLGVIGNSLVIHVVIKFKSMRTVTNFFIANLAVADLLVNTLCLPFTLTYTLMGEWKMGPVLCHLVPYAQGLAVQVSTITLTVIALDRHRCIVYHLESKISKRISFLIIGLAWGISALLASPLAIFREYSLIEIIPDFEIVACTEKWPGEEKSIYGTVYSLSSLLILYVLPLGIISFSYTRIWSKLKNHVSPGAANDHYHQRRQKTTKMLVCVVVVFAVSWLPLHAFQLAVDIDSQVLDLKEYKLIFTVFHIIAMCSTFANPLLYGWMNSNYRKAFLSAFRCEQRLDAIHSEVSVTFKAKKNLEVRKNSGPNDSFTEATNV
NPY-Y2 PAM-ag – human NPY-Y2 potentiation or agonism, primary screen; 0.45% of 220,000 active; cells expressing NPY-Y2, potentiator/agonist read-out; P49146; activation, % at 3.6 µM; in the data active means activation above about 27%;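 further: cells stimulated with NPY near EC25 plus isoproterenol at EC100; 0% = vehicle plus submaximal agonist and 100% = vehicle plus saturating agonist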
An asterisk follows results filed as active.

For CCC(C)(C(=O)NC1CCCCC1)N(Cc1cccs1)C(=O)CC1NC(=O)NC1=O (stereo not given) the results were Hsp70 activator 0, NPY1 pot ag -12, Wee1 stabilizer -2, NPY Y1 blocker -3, NPY-Y2 antag 2 and NPY-Y2 PAM-ag -20.
For S=C(NCCc1ccccc1)N/N=C/c1c(Cl)cccc1Cl the results were Hsp70 activator 0, NPY1 pot ag -41, Wee1 stabilizer -1, NPY Y1 blocker 22*, NPY-Y2 antag 23* and NPY-Y2 PAM-ag -17.
For C/C(=N\NC(=O)c1nn(C)c(C)c1Br)c1cccc(NC(=O)c2ccoc2C)c1 the results were Hsp70 activator 0, NPY1 pot ag -32, Wee1 stabilizer 9.8*, NPY Y1 blocker 1, NPY-Y2 antag 4 and NPY-Y2 PAM-ag -4.
O=C1c2ccccc2C(=O)C1c1ccnc2ccccc12 was read as Hsp70 activator 1, NPY1 pot ag 15, Wee1 stabilizer 11*, NPY Y1 blocker 2, NPY-Y2 antag -1 and NPY-Y2 PAM-ag -3.
`CCOC(=O)CSc1nc2c(sc(=S)n2Cc2ccco2)c(=O)n1-c1ccc(F)cc1` gave Hsp70 activator 0, NPY1 pot ag -2, Wee1 stabilizer 0, NPY Y1 blocker 21*, NPY-Y2 antag 19* and NPY-Y2 PAM-ag -14.
`O=C(CSc1cccc[n+]1[O-])Nc1ccc(C(F)(F)F)cc1[N+](=O)[O-]` gave Hsp70 activator 0, NPY1 pot ag -1, Wee1 stabilizer 1, NPY Y1 blocker -1 and NPY-Y2 PAM-ag 8.
For COc1ccc(-n2nnnc2SCC(=O)Nc2nc3c(s2)CCCC3)cc1 the results were Hsp70 activator 0, NPY1 pot ag 9, Wee1 stabilizer -1, NPY Y1 blocker 1, NPY-Y2 antag 4 and NPY-Y2 PAM-ag -3.
Screening O=C(CN1C2CCC1CC(NC(=O)Nc1ccccc1)C2)NCc1ccco1 (stereo not given) returned Hsp70 activator 0, NPY1 pot ag -9, Wee1 stabilizer 10*, NPY Y1 blocker 6, NPY-Y2 antag 0 and NPY-Y2 PAM-ag -15.
CN(C=O)CP(=O)(O)CN1CCCCC1 was read as Hsp70 activator 0, NPY1 pot ag 15, Wee1 stabilizer 0, NPY Y1 blocker -1, NPY-Y2 antag -2 and NPY-Y2 PAM-ag 2.
Screening COc1ccc(-n2c(-c3ccc(Br)cc3)c[n+]3c2CCc2ccccc2-3)cc1 returned Hsp70 activator 0, NPY1 pot ag -98, Wee1 stabilizer 2, NPY Y1 blocker 59*, NPY-Y2 antag 25* and NPY-Y2 PAM-ag -5.
Screening CC(C)CC(NC(=O)OC(C)(C)C)c1cn([C@@H](CCCCNC(=O)OC(C)(C)C)C(=O)N2CCN(C(=O)OC(C)(C)C)CC2)nn1 (stereo not given in full) returned Hsp70 activator 0, NPY1 pot ag 12, Wee1 stabilizer 10*, NPY Y1 blocker -6 and NPY-Y2 PAM-ag 1.
`CC(C)n1c(=S)[nH]c2ccccc2c1=O` gave Hsp70 activator 0, NPY1 pot ag 8, Wee1 stabilizer 0, NPY Y1 blocker 8, NPY-Y2 antag 0 and NPY-Y2 PAM-ag 3.
`CCOC(=O)c1cnn(-c2cc(C)nc3c(-c4ccccc4)cnn23)c1N` gave Hsp70 activator 0, NPY1 pot ag -20, Wee1 stabilizer 11*, NPY Y1 blocker 10, NPY-Y2 antag 2 and NPY-Y2 PAM-ag -16.
For COc1ccc(N2CCN(c3oc(COc4ccccc4Cl)nc3C#N)CC2)cc1 the results were Hsp70 activator 0, NPY1 pot ag -22, Wee1 stabilizer 9.6*, NPY Y1 blocker 42*, NPY-Y2 antag 25* and NPY-Y2 PAM-ag -25.
Screening O=C(NC(=O)c1c(Cl)cccc1Cl)Nc1ccc(Oc2cccnc2)nc1 returned NPY1 pot ag 10, Wee1 stabilizer 0 and NPY-Y2 PAM-ag 15.
N#Cc1nc(COc2ccc(Cl)cc2)oc1NCc1ccc2c(c1)OCO2 was read as Hsp70 activator 0, NPY1 pot ag -3, Wee1 stabilizer 2, NPY Y1 blocker 0, NPY-Y2 antag 14 and NPY-Y2 PAM-ag -16.
For O=C1CS/C(=N/N=C\c2ccn[nH]2)N1 the results were NPY1 pot ag -3, Wee1 stabilizer 0 and NPY-Y2 PAM-ag -14.
For COc1cc(-c2cn(S(=O)(=O)c3cccc4nsnc34)nc2N)cc(OC)c1OC the results were Hsp70 activator 0, NPY1 pot ag -26, Wee1 stabilizer 0, NPY Y1 blocker 23*, NPY-Y2 antag 18* and NPY-Y2 PAM-ag -9.
CCOc1ccccc1-c1nc(-c2ccc(C)nc2OC)no1 was read as Hsp70 activator 0, NPY1 pot ag -12, Wee1 stabilizer 9.5*, NPY Y1 blocker 14, NPY-Y2 antag 8 and NPY-Y2 PAM-ag -25.
Screening Cn1c(=O)c2c(nc(CN3CCc4ccccc4C3)n2CCc2ccccc2)n(C)c1=O returned Hsp70 activator 0, NPY1 pot ag 4, Wee1 stabilizer 2, NPY Y1 blocker 26*, NPY-Y2 antag 8 and NPY-Y2 PAM-ag -3.
`S=C(c1ccc(-c2ccc(Br)cc2)o1)N1CCOCC1` gave NPY1 pot ag 1, Wee1 stabilizer 10* and NPY-Y2 PAM-ag -20.
`CN(c1ccccc1)S(=O)(=O)c1cccc(C(=O)OCC(=O)NCc2ccc3c(c2)OCO3)c1` gave Hsp70 activator 0, NPY1 pot ag 2, Wee1 stabilizer 1, NPY Y1 blocker 2, NPY-Y2 antag 4 and NPY-Y2 PAM-ag -2.
`CCc1cc2c(=O)n(Cc3ccco3)c(SCC(=O)N(C)C3CCS(=O)(=O)C3)nc2s1` (stereo not given) gave Hsp70 activator 0, NPY1 pot ag -20, Wee1 stabilizer 3, NPY Y1 blocker -2 and NPY-Y2 PAM-ag 2.
C=CCn1c(COc2ccc(Cl)cc2)nnc1SCC(=O)c1c(N)n(C)c(=O)n(C)c1=O was read as Hsp70 activator 0, NPY1 pot ag -5, Wee1 stabilizer 10*, NPY Y1 blocker 1 and NPY-Y2 PAM-ag 2.
`Cc1cc2cc(CNC(=S)NC3CCCCC3)ccc2n1C` gave Hsp70 activator 0, NPY1 pot ag -15, Wee1 stabilizer -1, NPY Y1 blocker 9 and NPY-Y2 PAM-ag -8.
`O=C(Nc1cc(=O)[nH]c2ncnn12)c1ccccc1F` gave NPY1 pot ag -13, Wee1 stabilizer 9.4* and NPY-Y2 PAM-ag 12.
CC(NS(=O)(=O)c1ccccc1)C1COc2ccccc2O1 (stereo not given) was read as Hsp70 activator 0, NPY1 pot ag 6, Wee1 stabilizer 13*, NPY Y1 blocker -3, NPY-Y2 antag 2 and NPY-Y2 PAM-ag -13.
Screening CCOC(=O)c1ccc2nc(NC(C)=O)sc2c1 returned Hsp70 activator 0, NPY1 pot ag 27, Wee1 stabilizer 9.4*, NPY Y1 blocker 6 and NPY-Y2 PAM-ag 3.
For CCOC(=O)COC(=O)c1ccc(O)cc1 the results were Hsp70 activator 0, NPY1 pot ag 14, Wee1 stabilizer 6, NPY Y1 blocker -1, NPY-Y2 antag 1 and NPY-Y2 PAM-ag 13.
